Entries after “also recorded” stand apart in the source; their conditions may differ. Read-outs that look alike come from different tables or passages of the source.
Columns and labels:
[1] = type: in vivo, Sprague-Dawley rats; settings: for Number of metabolites detected and tentatively identified: rat bile, urine, plasma and feces, oral 100 mg kg^−1; for Metabolic stability, comparison in words: rat in vivo metabolite profile, HFBA vs HPABA, R-HFBA vs S-HFBA
Summary of the method: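 Fasted male Sprague-Dawley rats (n = 5/group) received a single 100 mg kg−1 gavage in 0.5% CMC-Na. Urine and feces were collected 0–24 h in metabolic cages, heparinised plasma at 0.5, 3 and 6 h, and bile 0–12 h from bile-duct-catheterised rats. Feces were powdered and sonicated in methanol for 30 min. Analysis was by UHPLC-FT-ICR-MS, positive ESI, m/z 50–1000, with MS/MS at 10 eV.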

[2] = cited from earlier work
[3] = Urinary excretion of unchanged drug in rats after a single oral dose; type: in vivo, Sprague-Dawley rats; settings: rat; for Time period of highest urinary excretion ratio: oral 50 mg kg^−1; for Cumulative amount in urine: n = 5, mean ± SD; for Cumulative urinary excretion, share of the total dose: oral 50 mg kg^−1, during 48 h, unchanged drug
Summary of the method: (§1)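 Male Sprague-Dawley rats (220 ± 20 g), fasted 12 h, given 50 mg kg−1 by gavage in 0.5% CMC-Na (n = 5/group). Urine and feces were collected in metabolic cages at intervals to 48 h; feces were air-dried, weighed and homogenised in saline. Bile-duct-cannulated rats (ether anaesthesia) were dosed after recovery, with bile collected every 2 h to 12 h. Unchanged drug was measured by UHPLC-MS/MS (positive ESI MRM, internal standard; LLOQ 0.005 μg mL−1).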

[4] = Fecal excretion of unchanged drug in rats after a single oral dose; type: in vivo, Sprague-Dawley rats; settings: rat; for Time period of highest fecal excretion ratio: oral 50 mg kg^−1; for Cumulative amount in feces: n = 5, mean ± SD; for Accumulative fecal excretion, share of the total dose: unchanged drug
Summary of the method: as §1

[5] = type: in vivo, Sprague-Dawley rats; settings: for Cumulative amount in bile: bile duct cannulated rat, n = 5, mean ± SD; for Cumulative biliary excretion, share of the dose: rat, oral 50 mg kg^−1, during 12 h, unchanged drug
Summary of the method: as §1

[6] = Total cumulative excretion in three routes; type: in vivo, Sprague-Dawley rats; settings: rat, oral 50 mg kg^−1, unchanged drug
Summary of the method: as §1

[7] = cited from earlier work; remark: listed apart in the source
[8] = cited from earlier work; remark: listed apart in the source
[9] = cited from earlier work; remark: listed apart in the source
[10] = rats, oral (oral or intravenous) administration of each enantiomer

| Number of metabolites detected and tentatively identified [1] | Metabolic stability, comparison in words [1] | Time period of highest urinary excretion ratio [3] [h] | Cumulative amount in urine ([3]; oral 50 mg kg^−1, 2 h) [µg] | Cumulative amount in urine ([3]; oral 50 mg kg^−1, 4 h) [µg] | Cumulative amount in urine ([3]; oral 50 mg kg^−1, 6 h) [µg] | Cumulative amount in urine ([3]; oral 50 mg kg^−1, 8 h) [µg] | Cumulative amount in urine ([3]; oral 50 mg kg^−1, 10 h) [µg] | Cumulative amount in urine ([3]; oral 50 mg kg^−1, 12 h) [µg] | Cumulative amount in urine ([3]; oral 50 mg kg^−1, 24 h) [µg] | Cumulative amount in urine ([3]; oral 50 mg kg^−1, 36 h) [µg] | Cumulative amount in urine ([3]; oral 50 mg kg^−1, 48 h) [µg] | Cumulative urinary excretion, share of the total dose [3] [%] | Time period of highest fecal excretion ratio [4] [h] | Cumulative amount in feces ([4]; oral 50 mg kg^−1, 2 h) [µg] | Cumulative amount in feces ([4]; oral 50 mg kg^−1, 4 h) [µg] | Cumulative amount in feces ([4]; oral 50 mg kg^−1, 6 h) [µg] | Cumulative amount in feces ([4]; oral 50 mg kg^−1, 8 h) [µg] | Cumulative amount in feces ([4]; oral 50 mg kg^−1, 10 h) [µg] | Cumulative amount in feces ([4]; oral 50 mg kg^−1, 12 h) [µg] | Compound | further results |
| --- | --- | --- | --- | --- | --- | --- | --- | --- | --- | --- | --- | --- | --- | --- | --- | --- | --- | --- | --- | --- | --- |
| 8 | more metabolically stable than HPABA | – | – | – | – | – | – | – | – | – | – | – | – | – | – | – | – | – | – | CC(O)C(=O)Nc1ccc(C(F)(F)F)cc1C(=O)O (stereo not shown) [HFBA, 2-(2-Hydroxypropanamido)-5-trifluoromethyl benzoic acid] | Bioavailability compared with HPABA [2]: better; Half-life compared with HPABA [2]: longer |
| 7 | more metabolically stable than S-HFBA | 0 to 2 | 2747 ± 332 | 3149 ± 292 | 3309 ± 457 | 3894 ± 504 | 4010 ± 450 | 4117 ± 435 | 4333 ± 518 | 4394 ± 485 | 4425 ± 478 | 40.2 | 6 to 8 | 6.300 ± 1.60 | 11.00 ± 3.50 | 254.1 ± 400 | 1216 ± 518 | 1980 ± 512 | 2362 ± 629 | CC(O)C(=O)Nc1ccc(C(F)(F)F)cc1C(=O)O (stereo not shown) [R-HFBA, 2-(2-Hydroxypropanamido)-5-trifluoromethyl benzoic acid] | Cumulative amount in feces ([4]; oral 50 mg kg^−1, 24 h): 2687 ± 598 µg; Cumulative amount in feces ([4]; oral 50 mg kg^−1, 36 h): 2782 ± 635 µg; Cumulative amount in feces ([4]; oral 50 mg kg^−1, 48 h): 2817 ± 626 µg; Accumulative fecal excretion, share of the total dose ([4]; oral 50 mg kg^−1, 48 h): 25.6%; Cumulative amount in bile ([5]; oral 50 mg kg^−1, 2 h): 185.3 ± 8.20 µg; Cumulative amount in bile ([5]; oral 50 mg kg^−1, 4 h): 531.7 ± 95.4 µg; Cumulative amount in bile ([5]; oral 50 mg kg^−1, 6 h): 783.1 ± 56.6 µg; Cumulative amount in bile ([5]; oral 50 mg kg^−1, 8 h): 925.9 ± 68.1 µg; Cumulative amount in bile ([5]; oral 50 mg kg^−1, 10 h): 1075 ± 62.6 µg; Cumulative amount in bile ([5]; oral 50 mg kg^−1, 12 h): 1239 ± 54.6 µg; Cumulative biliary excretion, share of the dose [5]: 11.3%; Total cumulative excretion in three routes, share of the dose [6]: 65.8%; AUC compared with S-HFBA [2, 10]: greater; also recorded: larger; Clearance (CL) compared with S-HFBA [2, 10]: significantly lower; t1/2 compared with S-HFBA [2, 10]: greater; also recorded: longer; Anti-inflammatory activity compared with aspirin [7]: superior to aspirin; Antiplatelet aggregation activity compared with aspirin [8]: superior to aspirin; Gastrointestinal toxicity compared with aspirin [9]: less |
| 8 | – | 0 to 2 | 1831 ± 253 | 2525 ± 285 | 2713 ± 185 | 3098 ± 279 | 3249 ± 294 | 3313 ± 319 | 3413 ± 251 | 3469 ± 216 | 3489 ± 225 | 31.7 | 10 to 12 | 5.800 ± 7.70 | 17.60 ± 18.9 | 89.90 ± 80.3 | 791.6 ± 519 | 1604 ± 459 | 2470 ± 203 | CC(O)C(=O)Nc1ccc(C(F)(F)F)cc1C(=O)O (stereo not shown) [S-HFBA, 2-(2-Hydroxypropanamido)-5-trifluoromethyl benzoic acid] | Cumulative amount in feces ([4]; oral 50 mg kg^−1, 24 h): 2764 ± 248 µg; Cumulative amount in feces ([4]; oral 50 mg kg^−1, 36 h): 2878 ± 213 µg; Cumulative amount in feces ([4]; oral 50 mg kg^−1, 48 h): 2944 ± 252 µg; Accumulative fecal excretion, share of the total dose ([4]; oral 50 mg kg^−1, 48 h): 26.8%; Cumulative amount in bile ([5]; oral 50 mg kg^−1, 2 h): 170.8 ± 14.1 µg; Cumulative amount in bile ([5]; oral 50 mg kg^−1, 4 h): 515.4 ± 77.5 µg; Cumulative amount in bile ([5]; oral 50 mg kg^−1, 6 h): 571.8 ± 95.4 µg; Cumulative amount in bile ([5]; oral 50 mg kg^−1, 8 h): 652.9 ± 50.7 µg; Cumulative amount in bile ([5]; oral 50 mg kg^−1, 10 h): 745.6 ± 57.7 µg; Cumulative amount in bile ([5]; oral 50 mg kg^−1, 12 h): 817.0 ± 90.9 µg; Cumulative biliary excretion, share of the dose [5]: 7.4%; Total cumulative excretion in three routes, share of the dose [6]: 58.5%; Anti-inflammatory activity compared with aspirin [7]: superior to aspirin; Antiplatelet aggregation activity compared with aspirin [8]: superior to aspirin; Gastrointestinal toxicity compared with aspirin [9]: less |

From paper PMC9055496 (RSC Advances, 2020)
